Measured values reported in ChEMBL document CHEMBL2424615, “Design, synthesis, and characterization of novel tetrahydropyran-based bacterial topoisomerase inhibitors with potent anti-gram-positive activity” (J Med Chem, 2013).

Columns and labels:
[1] = biological target: DNA gyrase (Staphylococcus aureus, UniProt P0A0K8+P20831); assay: Inhibition of wild type Staphylococcus aureus DNA gyrase subunit 2GyrA/2GyrB assessed as pBR322 supercoiling after 1 hr; type: protein-complex assay
[2] = system: Enterococcus faecalis; assay: Antibacterial activity against Enterococcus faecalis clinical isolate assessed as growth inhibition by broth microdilution method; type: functional
[3] = biological target: hERG (KCNH2) (Homo sapiens, UniProt Q12809); assay: Inhibition of human ERG expressed in CHO cells at 10 uM after 3 mins by patch clamp assay relative to control; type: cell-based; settings: CHO cells that express human ERG
[4] = system: Staphylococcus aureus; assay: Antistaphylococcal activity against Staphylococcus aureus DSM 11823 in neutropenic NMRI mouse thigh infection model assessed as reduction of log10cfu in thigh at 40 mg/kg, sc measured after 6 hrs; type: functional; settings: route subcutaneous
Procedure, shortened: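 Mice made neutropenic with ip cyclophosphamide, 150 mg/kg on day -4 and 100 mg/kg on day -1. Log-phase S. aureus (A580 0.3-0.9), 0.05 ml inoculum given im into both thighs 2 h before sc dosing in 5% mannitol in water at 10 ml/kg. Thighs homogenized, serially diluted and plated for CFU 6 h post infection.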

[5] = Inhibition of wild type Escherichia coli ATCC 25922 DNA topoisomerase-4 subunit 2ParC/2ParE assessed as pBR322 relaxation after 1 hr
[6] = system: Staphylococcus aureus; assay: Antibacterial activity against methicillin-resistant Staphylococcus aureus clinical isolate assessed as growth inhibition by broth microdilution method; type: functional
[7] = Fraction unbound in Wistar rat plasma at 0.5 mg/kg, iv and 1 mg/kg, po; type: ADME, organism-based
[8] = Intrinsic clearance in human liver microsomes at 1 uM; type: ADME, Microsome; settings: read-out: CLH
[9] = Oral bioavailability in Wistar rat at 1 mg/kg; type: ADME, organism-based; settings: in vivo
Procedure, shortened: (§1)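 Male Wistar rats (n = 3) dosed by iv bolus (0.5 or 1 mg/kg) or orally (1 or 10 mg/kg); iv vehicles included pH 4.5 aqueous solution, 5% DMSO in water, or 10% PG/10% PEG400 in water pH 7; oral as pH 5.6 aqueous suspension or microsuspension in 7.5% modified gelatin. Blood sampled by preimplanted catheter over 24 h; plasma by LC-MS/MS, LOQ 1.5 ng/mL.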

[10] = system: Staphylococcus aureus; assay: Spontaneous resistance frequency for Staphylococcus aureus ATCC 25923 at 4 times MIC to 16 times MIC after 48 hrs relative to NXL-101; type: functional
Procedure, shortened: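 Incubated 48 h at 37 °C. Frequency calculated as resistant colonies divided by viable bacteria plated, with the viable count taken on drug-free agar.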

[11] = system: Escherichia coli; assay: Antibacterial activity against wild type Escherichia coli ATCC 25922 assessed as growth inhibition by broth microdilution method; type: functional
[12] = Intrinsic clearance in mouse liver microsomes at 1 uM; type: ADME, Microsome; settings: read-out: CLH
[13] = system: Moraxella catarrhalis; assay: Antibacterial activity against Moraxella catarrhalis clinical isolate assessed as growth inhibition by broth microdilution method; type: functional
[14] = system: Staphylococcus epidermidis; assay: Antibacterial activity against Staphylococcus epidermidis clinical isolate assessed as growth inhibition by broth microdilution method; type: functional
[15] = system: Streptococcus pneumoniae; assay: Antibacterial activity against wild type Streptococcus pneumoniae ATCC 49619 assessed as growth inhibition by broth microdilution method; type: functional
[16] = system: Staphylococcus aureus; assay: Antistaphylococcal activity against Staphylococcus aureus DSM 11823 assessed as growth inhibition by broth microdilution method; type: functional
[17] = system: Rattus norvegicus; assay: Unbound clearance in Wistar rat at 0.5 mg/kg, iv and 1 mg/kg, po; type: ADME, organism-based; settings: in vivo; procedure, shortened: as §1
[18] = Inhibition of wild type Escherichia coli ATCC 25922 DNA gyrase subunit 2GyrA/2GyrB assessed as pBR322 supercoiling after 1 hr
[19] = system: Pseudomonas aeruginosa; assay: Antibacterial activity against wild type Pseudomonas aeruginosa ATCC 27853 assessed as growth inhibition by broth microdilution method; type: functional
[20] = AUC in Wistar rat at 0.5 mg/kg, iv; type: ADME, organism-based; set-up: dose 0.5 mg/kg, route intravenous; settings: plasma; procedure, shortened: as §1
[21] = system: Streptococcus pyogenes; assay: Antibacterial activity against Streptococcus pyogenes clinical isolate assessed as growth inhibition by broth microdilution method; type: functional
[22] = system: Enterococcus faecium; assay: Antibacterial activity against vancomycin-resistant Enterococcus faecium clinical isolate assessed as growth inhibition by broth microdilution method; type: functional
[23] = system: Streptococcus pneumoniae; assay: Antibacterial activity against Streptococcus pneumoniae clinical isolate assessed as growth inhibition by broth microdilution method; type: functional
[24] = system: Staphylococcus aureus; assay: Antibacterial activity against fluoroquinolone-resistant Staphylococcus aureus clinical isolate assessed as growth inhibition by broth microdilution method; type: functional
[25] = Intrinsic clearance in rat liver microsomes at 1 uM; type: ADME, Microsome; settings: read-out: CLH
[26] = Volume of distribution at steady state in Wistar rat at 0.5 mg/kg, iv and 1 mg/kg, po; type: ADME, organism-based; settings: in vivo, read-out: Vdss; procedure, shortened: as §1
[27] = system: Staphylococcus aureus; assay: Antibacterial activity against NXL-101-resistant Staphylococcus aureus A-234 harboring DNA gyrase subunit A D83N mutant assessed as growth inhibition by broth microdilution method; type: functional
[28] = biological target: Topoisomerase IV (Staphylococcus aureus, UniProt P0C1S7+P0C1U9); assay: Inhibition of wild type Staphylococcus aureus ATCC 29213 topoisomerase-4 subunit 2GrlA/2GrlB assessed as pBR322 relaxation after 1 hr; type: protein-complex assay
[29] = AUC in Wistar rat at 1 mg/kg, po; type: ADME, organism-based; set-up: dose 1 mg/kg, route oral; settings: plasma; procedure, shortened: as §1
[30] = system: Haemophilus influenzae; assay: Antibacterial activity against Haemophilus influenzae clinical isolate assessed as growth inhibition by broth microdilution method; type: functional
[31] = system: Staphylococcus aureus; assay: Antibacterial activity against wild type Staphylococcus aureus ATCC 29213 assessed as growth inhibition by broth microdilution method; type: functional
[32] = Half life in Wistar rat at 0.5 mg/kg, iv and 1 mg/kg, po; type: ADME, organism-based; settings: in vivo; procedure, shortened: as §1
[33] = system: Streptococcus agalactiae; assay: Antibacterial activity against Streptococcus agalactiae clinical isolate assessed as growth inhibition by broth microdilution method; type: functional
[34] = Clearance in Wistar rat at 0.5 mg/kg, iv; type: ADME, organism-based; set-up: dose 0.5 mg/kg, route intravenous; settings: in vivo; procedure, shortened: as §1

**Q.** With COc1ccc2ncc(F)c([C@@H](O)[C@H](O)[C@@H]3CC[C@@H](NCc4cc5c(cn4)OCCS5)CO3)c2n1 as the compound, how does the IC50 [1] read?
**A.** 0.03 µM

**Q.** And the MIC50 [2]?
**A.** 0.5 µg/mL

**Q.** What about the MIC90 [2] of the same compound?
**A.** 0.5 µg/mL

**Q.** And the inhibition at 0.05 h, 10 µM [3]?
**A.** 19%

**Q.** And the log10cfu [4]?
**A.** 1

**Q.** And the IC50 [5]?
**A.** 0.125 µM

**Q.** And the MIC50 [6]?
**A.** ≤ 0.015 µg/mL

**Q.** And the MIC90 [6]?
**A.** 0.03 µg/mL

**Q.** What about the fraction unbound [7] of the same compound?
**A.** 0.017

**Q.** What about the microsomal CLint at 1 µM [8] of the same compound?
**A.** 30 µL/min/mg

**Q.** And the bioavailability [9]?
**A.** 41%

**Q.** And the “fold change (FC)” value [10]?
**A.** 10

**Q.** What about the MIC [11] of the same compound?
**A.** 8 µg/mL

**Q.** And the microsomal CLint at 1 µM [12]?
**A.** 291 µL/min/mg

**Q.** What about the MIC50 [13] of the same compound?
**A.** 0.03 µg/mL

**Q.** And the MIC90 [13]?
**A.** 0.125 µg/mL

**Q.** And the MIC50 [14]?
**A.** 0.06 µg/mL

**Q.** What about the MIC90 [14] of the same compound?
**A.** 0.25 µg/mL

**Q.** And the MIC [15]?
**A.** ≤ 0.015 µg/mL

**Q.** And the MIC [16]?
**A.** 0.06 µg/mL

**Q.** What about the CL free [17] of the same compound?
**A.** 512 mL/min/kg

**Q.** And the IC50 [18]?
**A.** 8 µM

**Q.** And the MIC [19]?
**A.** > 8 µg/mL

**Q.** What about the AUC [20] of the same compound?
**A.** 959 ng·h/mL

**Q.** And the MIC50 [21]?
**A.** 0.03 µg/mL

**Q.** And the MIC90 [21]?
**A.** 0.06 µg/mL

**Q.** What about the MIC50 [22] of the same compound?
**A.** 0.25 µg/mL

**Q.** What about the MIC90 [22] of the same compound?
**A.** 1 µg/mL

**Q.** What about the MIC50 [23] of the same compound?
**A.** 0.06 µg/mL

**Q.** What about the MIC90 [23] of the same compound?
**A.** 0.125 µg/mL

**Q.** And the MIC50 [24]?
**A.** ≤ 0.015 µg/mL

**Q.** What about the MIC90 [24] of the same compound?
**A.** 0.03 µg/mL

**Q.** What about the microsomal CLint at 1 µM [25] of the same compound?
**A.** 344 µL/min/mg

**Q.** What about the Vd [26] of the same compound?
**A.** 1 L/kg

**Q.** What about the MIC [27] of the same compound?
**A.** 2 µg/mL

**Q.** And the IC50 [28]?
**A.** 8 µM

**Q.** And the AUC [29]?
**A.** 776 ng·h/mL

**Q.** What about the MIC50 [30] of the same compound?
**A.** 0.5 µg/mL

**Q.** What about the MIC90 [30] of the same compound?
**A.** 4 µg/mL

**Q.** What about the MIC [31] of the same compound?
**A.** ≤ 0.015 µg/mL

**Q.** What about the half-life [32] of the same compound?
**A.** 3 h

**Q.** What about the MIC50 [33] of the same compound?
**A.** 0.25 µg/mL

**Q.** And the MIC90 [33]?
**A.** 0.5 µg/mL

**Q.** What about the clearance [34] of the same compound?
**A.** 8.7 mL/min/kg
